Screens as filed in PubChem.
bCat nuc transl: alters nuclear translocation of beta-catenin in HeLa cells | immunofluorescence imaging | nuclear translocation activity, % at 5 µM | 190,000 tested, 0.3% active | AID 1665;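 active = nuclear translocation activity above 50% at 5 µM, with a well cell count of 50 or more; inconclusive = wells under 50 cells across six images, flagged as toxic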;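 also: per-cell ratio of nuclear to cytoplasmic median beta-catenin stain intensity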
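System: Human HeLa cells, endogenous beta-catenin | Compound dosing: 5 µM primary, 0.02–20 µM confirmation | Timing: 24 h compound exposure at 37°C, 5% CO2 | Measured by: Fluorescence imaging of beta-catenin antibody stain plus DAPI | Read-out basis: % activation of per-cell nuclear versus cytoplasmic median beta-catenin signal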
KCC2 mod: KCC2 (human) Cl- transport modulation; AID 1456; B-score of Tl+ flux slope (higher = more flux/activation; lower = inhibition) at 10 µM; KCC2 cells, thallium flux FluoZin-2 fluorescence; 190,000 tested, 2.2% active;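 active = thallium flux slope and its plate-corrected score both differing from the plate sample mean at a set confidence after two filtering rounds, in either direction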;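 also: slope of fluorescence scaled to starting intensity during 10 to 20 s after thallium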
Target sequence (Q9H2X9 whole entry, looked up): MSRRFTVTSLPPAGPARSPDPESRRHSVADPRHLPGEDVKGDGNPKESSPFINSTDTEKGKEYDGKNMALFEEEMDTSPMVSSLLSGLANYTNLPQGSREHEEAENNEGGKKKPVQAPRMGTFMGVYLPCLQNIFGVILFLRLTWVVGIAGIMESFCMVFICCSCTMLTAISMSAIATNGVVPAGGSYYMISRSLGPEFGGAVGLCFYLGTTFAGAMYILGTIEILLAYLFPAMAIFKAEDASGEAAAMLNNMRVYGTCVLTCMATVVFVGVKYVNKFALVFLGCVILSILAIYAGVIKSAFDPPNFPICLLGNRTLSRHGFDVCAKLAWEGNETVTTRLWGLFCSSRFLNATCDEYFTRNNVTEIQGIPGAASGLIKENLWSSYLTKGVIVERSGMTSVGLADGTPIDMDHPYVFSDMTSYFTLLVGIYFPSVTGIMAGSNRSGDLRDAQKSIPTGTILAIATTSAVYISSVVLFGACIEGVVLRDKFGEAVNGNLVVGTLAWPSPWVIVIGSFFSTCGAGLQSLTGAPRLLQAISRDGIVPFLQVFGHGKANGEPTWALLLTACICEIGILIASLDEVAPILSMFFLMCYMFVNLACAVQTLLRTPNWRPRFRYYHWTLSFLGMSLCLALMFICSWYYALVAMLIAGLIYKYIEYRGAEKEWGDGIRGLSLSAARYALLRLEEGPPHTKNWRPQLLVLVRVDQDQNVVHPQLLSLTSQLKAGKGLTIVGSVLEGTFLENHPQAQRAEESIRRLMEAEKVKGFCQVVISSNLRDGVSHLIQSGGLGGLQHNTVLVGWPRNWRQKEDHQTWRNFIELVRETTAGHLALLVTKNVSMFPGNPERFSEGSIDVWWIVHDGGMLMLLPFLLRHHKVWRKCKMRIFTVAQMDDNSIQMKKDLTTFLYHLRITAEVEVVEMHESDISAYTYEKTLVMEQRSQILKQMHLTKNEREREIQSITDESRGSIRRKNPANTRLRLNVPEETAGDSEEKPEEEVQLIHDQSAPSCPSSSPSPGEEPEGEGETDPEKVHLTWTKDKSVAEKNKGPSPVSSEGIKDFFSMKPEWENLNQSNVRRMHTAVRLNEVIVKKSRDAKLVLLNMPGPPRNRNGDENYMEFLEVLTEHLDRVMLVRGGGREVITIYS
WT yeast gro inh: growth inhibition of WT yeast, mitochondrial fusion screen; inhibition, % at 10 µM; 190,000 tested, 2.1% active; AID 1362; mitochondrial fusion phenotypic screen, WT strain; in the data active = inhibition above about 58%; tested in S. cerevisiae
Pf gamet viab: inhibitors of late stage P. falciparum gametocyte viability; P. falciparum stage V gametocytes, ATP luminescence, 24 h; inhibition, % at 10.9 µM; 150,000 tested, 0.065% active;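 active = inhibition above the mean plus 3 SD of compounds within the control limits, set per campaign, cut at about 38% in these data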
MT stabilize HCS: microtubule stabilizers in HeLa cells | HeLa tubulin immunostaining HCS, 24 h; share of cells brighter than vehicle mean+2SD | 200,000 tested, 0.83% active | % tubulin-high responders, % at 10 µM;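 active = plate Z-score above 3 for both tubulin-high and condensed-nucleus cell shares, with cell loss under 80%, at 10 µM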;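 also: anti alpha tubulin signal scored within the nucleus-defined area of each cell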
KCC2 secondary: KCC2 (human) modulation, secondary assay; shares compounds with KCC2 mod; HEK293-KCC2, thallium flux, FluoZin2 fluorescence; hits give high values; normalised thallium flux (F/F0 slope) at 10 µM; 3,700 tested, 15% active;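 active = thallium flux slope above the same plate's solvent-only control mean plus 3 SD; inconclusive = the two replicate wells disagree; inactive = no significant difference from solvent-only control wells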
KCC2 bumet counter: thallium flux despite bumetanide block in KCC2 cells, secondary assay 3; 3,700 tested, 49% active; AID 1714; HEK293-KCC2 + bumetanide/ouabain, thallium flux FluoZin2; hits give high values; normalized thallium flux at 10 µM; shares compounds with KCC2 mod;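 active = thallium entry rate above the same plate's blocked-transporter control wells by more than 3 SD; inconclusive = the two repeat wells disagree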;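 also: raw slope of fluorescence over initial fluorescence between 10 and 20 s after thallium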
KCC2 sec2: KCC2 (human) modulation, second secondary assay; shares compounds with KCC2 mod; HEK293-KCC2, thallium flux FluoZin2 fluorescence; actives lie on both sides; F/F0 rise rate, 10–20 s post-thallium; normalized thallium flux at 10 µM; 3,700 tested, 23% active; AID 1715;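 active = thallium flux slope more than 3 SD above or below the plate's solvent-only control mean, mostly below; inconclusive = the two repeat wells disagreed; inactive = no significant shift from solvent-only controls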
HEK293 Tl flux: parental HEK flux effect, counter-screen | thallium flux rate (normalised fluorescence) at 10 µM | 3,700 tested, 46% active | shares compounds with KCC2 mod | HEK293 parental cells, thallium flux FluoZin2, ouabain; baseline-ratio fluorescence slope, 10–20 s after thallium;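 active = thallium flux rate significantly above the same plate's solvent-only control wells, beyond their mean plus 3 SD; inconclusive = the two replicate wells gave conflicting results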
KCC2 ouabain: confirmation of human KCC2 modulators with ouabain | shares compounds with KCC2 mod | HEK293-KCC2, thallium flux FluoZin2 fluorescence; bidirectional: low = inhibitor, high = activator | raw Tl+ flux slope (below DMSO = inhibition, above = activation) at 10 µM | 3,700 tested, 48% active | AID 1717;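 active = thallium flux slope beyond 3 SD from same-plate DMSO control mean in most replicates, usually higher, sometimes lower; inconclusive = repeat tests gave conflicting results; inactive = no significant difference from controls in most replicates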;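 also: slope of initial-normalized fluorescence between seconds 10 and 20 after thallium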
HEK counter2: counter-screen for KCC2 modulators: effect in parental HEK293 cells | shares compounds with KCC2 mod | thallium flux FluoZin-2 fluorescence slope | thallium flux slope at 10 µM | 3,700 tested, 33% active | AID 1718;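 active = thallium flux slope above the same plate's solvent-control mean plus 3 SD in both duplicate wells; inconclusive = duplicate wells that disagreed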;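 also: run without ouabain in cells lacking the KCC2 cotransporter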
Large screens that a line does not name were inactive (follow-up assays come after a bar, where shown). A selection: hits, their analogues and other compounds. The true share with any hit is near 4%.

O=C(NC(=S)NNC(=O)[C@H]1C[C@@H]1c1ccccc1)c1cccc(F)c1	KCC2 mod 67 (no result: WT yeast gro inh, MT stabilize HCS) | KCC2 secondary inactive | KCC2 bumet counter 0.086 | KCC2 sec2 0.06 | HEK293 Tl flux 0.061 | KCC2 ouabain 0.067 | HEK counter2 0.05
Cc1cn(CC(=O)c2ccccc2)c2ccccc12	none (no result: bCat nuc transl, KCC2 mod, WT yeast gro inh, MT stabilize HCS)
COCCCNC(=S)Nc1cccc2ncccc12	none
COc1ccc(CCNC(=O)c2c(-c3ccccc3Cl)noc2C)cc1	none (no result: bCat nuc transl)
CCCc1nnc(SCC(=O)N2CCCC2)n1Cc1ccco1	none
CCCC(=O)Nc1nc(-c2ccc3c(c2)CCN3S(C)(=O)=O)cs1	KCC2 mod 6.22 (no result: bCat nuc transl, Pf gamet viab) | KCC2 secondary inactive | KCC2 bumet counter inactive | KCC2 sec2 inactive | HEK293 Tl flux inconclusive | KCC2 ouabain inactive | HEK counter2 inactive
Cc1ccc(CCNC(=O)Cn2cccc2)cc1	none (no result: KCC2 mod) | KCC2 secondary inactive | KCC2 bumet counter inactive | KCC2 sec2 inactive | HEK293 Tl flux inactive | KCC2 ouabain inactive | HEK counter2 inactive
c1ccc(Cn2c[n+](Cc3ccccc3)cn2)cc1	none (no result: WT yeast gro inh, MT stabilize HCS)
Cc1nc(N2CCOCC2)c2c3c(sc2n1)CCC3	KCC2 mod 14 | KCC2 secondary inactive | KCC2 bumet counter 0.017 | KCC2 sec2 inactive | HEK293 Tl flux 0.016 | KCC2 ouabain 0.032 | HEK counter2 0.011
CC(=O)Oc1c(C(=O)c2nnc(C)o2)c(=O)n(C)c2ccccc12	none (no result: Pf gamet viab)
CC1(C)NC(=O)N(CC(=O)Nc2nc(-c3ccc(F)cc3)cs2)C1=O	KCC2 mod -4.91 (no result: Pf gamet viab) | KCC2 secondary inactive | KCC2 bumet counter inactive | KCC2 sec2 0.0244 | HEK293 Tl flux inactive | KCC2 ouabain 0.0126 | HEK counter2 inconclusive
CC12CCC(C(=O)N(CSC(=S)N/N=C\c3ccccc3Cl)C1=O)C2(C)C (stereo not given)	none (no result: bCat nuc transl, KCC2 mod, Pf gamet viab)
CCCCn1nnnc1SCC(=O)NCc1ccco1	KCC2 mod 4.49 (no result: Pf gamet viab) | KCC2 secondary inactive | KCC2 bumet counter inactive | KCC2 sec2 inactive | HEK293 Tl flux inactive | KCC2 ouabain inactive | HEK counter2 inconclusive
Cc1cc(C)c(C#N)c(Sc2nnnn2-c2ccccc2)n1	none (no result: Pf gamet viab)
COc1ccc(C(=O)c2ccc(OC)cc2O)c(O)c1	KCC2 mod 5.76 (no result: Pf gamet viab) | KCC2 secondary inactive | KCC2 bumet counter inactive | KCC2 sec2 inactive | HEK293 Tl flux inactive | KCC2 ouabain inactive | HEK counter2 inactive
CC(=O)Nc1ccc(NC(=O)Cn2cnc3c(cnn3C(C)(C)C)c2=O)cc1	none (no result: Pf gamet viab)
Cc1ccc(OCC(=O)NC(=S)Nc2ccc3c4c(cccc24)CC3)cc1	KCC2 mod 13 | KCC2 secondary inactive | KCC2 bumet counter 0.014 | KCC2 sec2 inactive | HEK293 Tl flux 0.012 | KCC2 ouabain inconclusive | HEK counter2 inactive
Cc1ccc(/C=N/n2c(C3CCCCC3)n[nH]c2=S)s1	KCC2 mod 7.3 | KCC2 secondary inactive | KCC2 bumet counter 0.022 | KCC2 sec2 inactive | HEK293 Tl flux 0.011 | KCC2 ouabain inactive | HEK counter2 inconclusive
CCc1ccc(Nc2nnc(SCC(=O)Nc3sccc3C(N)=O)s2)cc1	KCC2 mod -4.9 (no result: bCat nuc transl, Pf gamet viab) | KCC2 secondary inactive | KCC2 bumet counter inactive | KCC2 sec2 0.023 | HEK293 Tl flux inactive | KCC2 ouabain inconclusive | HEK counter2 inactive
